In ChEMBL document CHEMBL4627348, “Synthesis of (1,3,4-thiadiazol-2-yl)-acrylamide derivatives as potential antitumor agents against acute leukemia cells” (Bioorg Med Chem Lett, 2020):
Active and inactive are the calls of the source. No cut-off for these calls is given here.

Columns and labels:
RS4-11 [1] = assay: Induction of apoptosis in human RS4:11 cells assessed as PARP degradation at 2.5 to 40 uM after 48 hrs by Western blot analysis; format: functional, cell-based
Method in brief: (§1)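 RS4;11 cells treated 48 h at concentrations from 2.5 to 40 μM, DMSO as negative control. Western blot for full-length PARP (116 kDa) and cleaved PARP (89 kDa), plus cleaved caspase-3 and cleaved caspase-9.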

RS4-11 [2] = assay: Antiproliferative activity against human RS4:11 cells assessed as growth inhibition after 48 hrs by CCK-8 assay; format: functional, cell-based; settings: RS4-11, 48 h
HL-60 [3] = assay: Antiproliferative activity against human HL60 cells assessed as growth inhibition at 20 uM after 48 hrs by CCK-8 assay relative to control; format: functional; settings: HL-60, 48 h, read-out: GI
Method in brief: (§2)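 Single-dose screen at 20 μM in RS4;11 (human ALL), HL-60 (human promyelocytic leukemia) and HEK293T (normal-cell model). Cells exposed 48 h, viability read by CCK-8, growth inhibition ratio expressed relative to control.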

[4] = (§3) Cytotoxicity against HEK293T cells assessed as growth inhibition at 20 uM after 48 hrs by CCK8 assay relative to control; format: cell-based, HEK-293T; settings: human, HEK293T cells; read-out: GI; method in brief: as §2
RS4-11 [5] = assay: Induction of apoptosis in human RS4:11 cells assessed as early apoptotic cells at 40 uM after 48 hrs by Annexin-V and 7-AAD staining based flow cytometric analysis (reference value: 2.56%); format: functional
RS4-11 [6] = assay: Induction of apoptosis in human RS4:11 cells assessed as necrotic cells at 40 uM after 48 hrs by Annexin-V and 7-AAD staining based flow cytometric analysis (reference value: 0.67%); format: functional
RS4-11 [7] = assay: Induction of apoptosis in human RS4:11 cells assessed as late apoptotic cells at 40 uM after 48 hrs by Annexin-V and 7-AAD staining based flow cytometric analysis (reference value: 2.71%); format: functional
RS4-11 [8] = assay: Induction of apoptosis in human RS4:11 cells assessed as viable cells at 40 uM after 48 hrs by Annexin-V and 7-AAD staining based flow cytometric analysis (reference value: 94.06%); format: functional; settings: RS4-11, 48 h, read-out: Activity
RS4-11 [9] = assay: Induction of mitochondrial membrane potential loss in human RS4:11 cells at 40 uM after 48 hrs by MitoSense Red staining based fluorescence assay; format: functional, cell-based
Method in brief: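 RS4;11 cells exposed 48 h at 5–40 μM, DMSO as negative control. Stained with MitoSense Red and analysed by flow cytometry. Loss of mitochondrial membrane potential is read as a drop in Red2 fluorescence.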

RS4-11 [10] = assay: Induction of apoptosis in human RS4:11 cells assessed as increase in cleaved PARP protein expression after 48 hrs by Western blot analysis; format: functional, cell-based; method in brief: as §1
RS4-11 [11] = assay: Induction of apoptosis in human RS4:11 cells assessed as increase in cleaved PARP protein expression at 2.5 to 40 uM after 48 hrs by Western blot analysis; format: functional, cell-based; method in brief: as §1
HL-60 [12] = assay: Antiproliferative activity against human HL60 cells assessed as growth inhibition after 48 hrs by CCK-8 assay; format: functional, cell-based; settings: HL-60, 48 h
RS4-11 [13] = assay: Induction of apoptosis in human RS4:11 cells assessed as increase in cleaved caspase-9 protein expression after 48 hrs by Western blot analysis; format: functional, cell-based; method in brief: as §1
HEK-293T [14] = assay: Cytotoxicity against human HEK293T cells assessed as growth inhibition after 48 hrs by CCK8 assay; format: cell-based
RS4-11 [15] = assay: Antiproliferative activity against human RS4:11 cells assessed as growth inhibition at 20 uM after 48 hrs by CCK-8 assay relative to control; format: functional; settings: RS4-11, 48 h, read-out: GI; method in brief: as §2
RS4-11 [16] = assay: Induction of apoptosis in human RS4:11 cells assessed as increase in cleaved caspase-3 protein expression after 48 hrs by Western blot analysis; format: functional, cell-based; method in brief: as §1
RS4-11 [17] = assay: Induction of apoptosis in human RS4:11 cells assessed as early apoptotic cells at 0.5 uM after 48 hrs by Annexin-V and 7-AAD staining based flow cytometric analysis (reference value: 2.56%); format: functional
RS4-11 [18] = assay: Antiproliferative activity against human RS4:11 cells assessed as growth inhibition at 1 uM after 48 hrs by CCK-8 assay relative to control; format: functional; settings: RS4-11, 48 h, read-out: GI
Method in brief: (§4)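 Positive-control reference compound run at 1 μM alongside the 20 μM screen. CCK-8 viability after 48 h exposure, inhibition ratio relative to control.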

RS4-11 [19] = assay: Induction of apoptosis in human RS4:11 cells assessed as late apoptotic cells at 0.5 uM after 48 hrs by Annexin-V and 7-AAD staining based flow cytometric analysis (reference value: 2.71%); format: functional
HL-60 [20] = assay: Antiproliferative activity against human HL60 cells assessed as growth inhibition at 1 uM after 48 hrs by CCK-8 assay relative to control; format: functional; settings: HL-60, 48 h, read-out: GI; method in brief: as §4
RS4-11 [21] = assay: Induction of apoptosis in human RS4:11 cells assessed as necrotic cells at 0.5 uM after 48 hrs by Annexin-V and 7-AAD staining based flow cytometric analysis (reference value: 0.67%); format: functional
RS4-11 [22] = assay: Induction of apoptosis in human RS4:11 cells assessed as viable cells at 0.5 uM after 48 hrs by Annexin-V and 7-AAD staining based flow cytometric analysis (reference value: 94.06%); format: functional; settings: RS4-11, 48 h, read-out: Activity
HEK-293T [23] = assay: as §3; format: cell-based; settings: human, hek-293t, 48 h, 20 µM; method in brief: as §2

| IC50 (RS4-11 [2]) [µM] | IC50 (HL-60 [12]) [µM] | SMILES | inhibition of growth at 20 µM (HL-60 [3]) [%] | inhibition at 48 h, 20 µM [4] [%] | IC50 (HEK-293T [14]) [µM] | inhibition of growth at 20 µM (RS4-11 [15]) [%] | growth inhibition (GI) (HEK-293T [23]) | also measured |
| --- | --- | --- | --- | --- | --- | --- | --- | --- |
| 1.25 | 4.36 | COc1ccc(S(=O)(=O)Oc2ccccc2/C=C(\C#N)C(=O)Nc2nnc(Cc3ccc(Cl)cc3)s2)cc1 | 99 | 26 | > 50 | 77 |  | Activity (RS4-11 [1]): Active; Activity (RS4-11 [5]): 5%; Activity (RS4-11 [6]): 2.68%; Activity (RS4-11 [7]): 76.08%; viability at 40 µM (RS4-11 [8]): 16.2%; Activity (RS4-11 [9]): Active; Activity (RS4-11 [10]): Dose-dependent effect; Activity (RS4-11 [11]): Active; Activity (RS4-11 [13]): Dose-dependent effect; Activity (RS4-11 [16]): Dose-dependent effect |
| > 20 | 11.1 | N#C/C(=C\c1ccccc1OS(=O)(=O)c1ccc(OC(F)(F)F)cc1)C(=O)Nc1nnc(-c2cc3ccccc3[nH]2)s1 | 59 | 53 | 14.4 | 26 |  |  |
| 1.21 | 3.88 | COc1ccc(S(=O)(=O)Oc2ccccc2/C=C(\C#N)C(=O)Nc2nnc(Cc3cccc(F)c3)s2)cc1 | 100 | 29 | > 50 | 74 |  |  |
| > 20 | 8.75 | Cc1ccc(S(=O)(=O)Oc2cccc(/C=C(\C#N)C(=O)Nc3nnc(-c4cccs4)s3)c2)cc1 | 62 | 43 | > 20 | 25 |  |  |
| 1.21 | 4.05 | COc1ccc(S(=O)(=O)Oc2ccccc2/C=C(\C#N)C(=O)Nc2nnc(Cc3ccc(F)cc3)s2)cc1 | 100 | 20 | > 50 | 76 |  | Activity (RS4-11 [1]): Active; Activity (RS4-11 [5]): 5.88%; Activity (RS4-11 [6]): 2.07%; Activity (RS4-11 [7]): 61.84%; viability at 40 µM (RS4-11 [8]): 30.2%; Activity (RS4-11 [9]): Active; Activity (RS4-11 [10]): Dose-dependent effect; Activity (RS4-11 [11]): Active; Activity (RS4-11 [13]): Dose-dependent effect; Activity (RS4-11 [16]): Dose-dependent effect |
| 1.01 | 4.08 | COc1ccc(S(=O)(=O)Oc2ccccc2/C=C(\C#N)C(=O)Nc2nnc(Cc3ccc(C)cc3)s2)cc1 | 100 | 28 | > 50 | 79 |  |  |
| > 20 | 7.94 | CC(=O)Nc1ccc(S(=O)(=O)Oc2cccc(/C=C(\C#N)C(=O)Nc3nnc(-c4cccs4)s3)c2)cc1 | 71 | 20 | > 20 | 33 |  |  |
| > 20 | 11.5 | Cc1ccc(S(=O)(=O)Oc2ccccc2/C=C(\C#N)C(=O)Nc2nnc(C)s2)cc1 | 78 | 35 | > 20 | 33 |  |  |

The remaining lines, values behind:

| SMILES | IC50 (RS4-11 [2]) [µM] | IC50 (HL-60 [12]) [µM] | inhibition of growth at 20 µM (HL-60 [3]) [%] | inhibition at 48 h, 20 µM [4] [%] | IC50 (HEK-293T [14]) [µM] | inhibition of growth at 20 µM (RS4-11 [15]) [%] | growth inhibition (GI) (HEK-293T [23]) | also measured |
| --- | --- | --- | --- | --- | --- | --- | --- | --- |
| COc1ccc(Cc2nnc(NC(=O)/C(C#N)=C/c3ccccc3OS(=O)(=O)c3ccc(OC)cc3)s2)cc1 | 0.84 | 3.12 | 100 | 30 | > 50 | 78 |  | Activity (RS4-11 [1]): Active; Activity (RS4-11 [5]): 5.07%; Activity (RS4-11 [6]): 2.58%; Activity (RS4-11 [7]): 72.63%; viability at 40 µM (RS4-11 [8]): 19.7%; Activity (RS4-11 [9]): Active; Activity (RS4-11 [10]): Dose-dependent effect; Activity (RS4-11 [11]): Active; Activity (RS4-11 [13]): Dose-dependent effect; Activity (RS4-11 [16]): Dose-dependent effect |
| CC1(C)CCC(CN2CCN(c3ccc(C(=O)NS(=O)(=O)c4ccc(NCC5CCOCC5)c([N+](=O)[O-])c4)c(Oc4cnc5[nH]ccc5c4)c3)CC2)=C(c2ccc(Cl)cc2)C1 [VENETOCLAX] |  |  |  |  |  |  |  | Activity (RS4-11 [17]): 11.91%; inhibition of growth at 1 µM (RS4-11 [18]): 95%; Activity (RS4-11 [19]): 83.27%; inhibition of growth at 1 µM (HL-60 [20]): 98%; Activity (RS4-11 [21]): 2.11%; viability at 0.5 µM (RS4-11 [22]): 2.71% |
| COc1ccc(S(=O)(=O)Oc2ccccc2/C=C(\C#N)C(=O)Nc2nnc(Cc3ccccc3)s2)cc1 | 1.06 | 3.17 | 100 | 23 | > 50 | 78 |  |  |
| N#C/C(=C\c1ccccc1OS(=O)(=O)c1ccccc1[N+](=O)[O-])C(=O)Nc1nnc(Cc2cccc3ccccc23)s1 |  |  | 23 |  |  | 66 | Non-Toxic |  |
| N#C/C(=C\c1ccccc1OS(=O)(=O)c1ccc([N+](=O)[O-])cc1)C(=O)Nc1nnc(Cc2cccc(F)c2)s1 |  |  | 18 |  |  | 65 | Non-Toxic |  |
| COc1ccccc1-c1nnc(NC(=O)/C(C#N)=C/c2cccc(OS(=O)(=O)c3ccc(C)cc3)c2)s1 |  |  | 73 |  |  | 41 | Non-Toxic |  |
| N#C/C(=C\c1ccccc1OS(=O)(=O)c1ccc(F)cc1)C(=O)Nc1nnc(Cc2ccc(F)cc2)s1 |  |  | 13 |  |  | 59 | Non-Toxic |  |
| N#C/C(=C\c1ccccc1OS(=O)(=O)c1ccccc1[N+](=O)[O-])C(=O)Nc1nnc(Cc2cccc(F)c2)s1 |  |  | 23 |  |  | 68 | Non-Toxic |  |
| N#C/C(=C\c1ccccc1OS(=O)(=O)c1ccc([N+](=O)[O-])cc1)C(=O)Nc1nnc(Cc2ccccc2)s1 |  |  | 20 |  |  | 57 | Non-Toxic |  |
| COc1ccc(-c2nnc(NC(=O)/C(C#N)=C/c3cccc(OS(=O)(=O)c4ccc(C)cc4)c3)s2)cc1 |  |  | 73 |  |  | 79 | Non-Toxic |  |
